ChEMBL document CHEMBL1149108, “Arecoline tripeptide inhibitors of proteasome” (J Med Chem, 2004)
pIC50: −log10 of the molar value. Non-standard residues stand in square brackets, D forms with d. Residues, ends and D or L forms follow the SMILES beside them. ξ: configuration not given here. *: point of attachment. Fmoc = O=C(OCC1c2ccccc2-c2ccccc21)*; Cbz = O=C(OCc1ccccc1)*; ξNle = CCCCC(N)C(=O)O; NHBn = c1ccc(CN*)cc1

How the values were obtained:
Proteasome [1] = assay: Inhibitory activity was evaluated against trypsin-like (proteasome) enzyme; format: subcellular
Procedure, shortened: (§1)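 Proteasome partially purified from lymphoblastoid cell lines, affinity-purified and dialysed against 25 mM Tris-HCl pH 7.5. Enzyme untreated or pretreated with 0.01-20 µM compound, then incubated 30 min at 37 °C in activity buffer with fluorogenic substrate: Suc-LLVY-AMC for chymotrypsin-like, Boc-LRR-AMC for trypsin-like. Fluorescence read at ex 360/em 465 nm; IC50 derived.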

Proteasome [2] = assay: Inhibitory activity was evaluated against postacid PGPH active site; format: subcellular
Procedure, shortened: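 Postacidic (PGPH) activity measured with Ac-YVAD-AMC on partially purified, affinity-purified lymphoblastoid proteasome in 25 mM Tris-HCl pH 7.5. Enzyme untreated or pretreated with 0.01-20 µM compound, then substrate added for 30 min at 37 °C in activity buffer. Fluorescence read at ex 360/em 465 nm; IC50 calculated.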

Proteasome [3] = assay: Inhibitory activity was evaluated against chymotrypsin-like enzyme; format: subcellular; procedure, shortened: as §1
[4] = Half-life in culture medium was determined; format: ADME
Procedure, shortened: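 Compound (stock 10 mg/mL in acetonitrile/H2O 1:1) added to RPMI containing 20% FCS and incubated at 37 °C for up to 2 days. Ethanol added to stop the reaction, then centrifugation and RP-HPLC of the supernatant. Half-life taken from least-squares linear regression of log inhibitor concentration versus time, at least five points.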

[5] = Half-life in human plasma was determined; format: ADME
Procedure, shortened: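 Compound incubated with human plasma (0.6 mL in 1.5 mL total) in 10 mM Tris-HCl pH 7.5 at 37 °C for up to 360 min. Ethanol added to stop the reaction, then centrifugation and RP-HPLC of the supernatant. Half-life taken from least-squares regression of log concentration versus time, minimum five points.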

For `CC(C)C[C@H](NC(=O)OCc1ccccc1)C(=O)N[C@@H](CC(C)C)C(=O)N[C@@H](CC(C)C)C(=O)NCc1ccccc1` (HELM PEPTIDE1{[O=C(OCc1ccccc1)[*:2]].L.L.L.[c1ccc(CN[*:1])cc1]}$$$$V2.0), the pIC50 (Proteasome [1]) was 5.05, the pIC50 (Proteasome [2]) was less than 4.70 and the pIC50 (Proteasome [3]) was 5.02.

`CC(C)C[C@H](NC(=O)OCC1c2ccccc2-c2ccccc21)C(=O)N[C@@H](CO)C(=O)N[C@@H](CC(C)C)C(=O)NCc1ccccc1` (HELM PEPTIDE1{[O=C(OCC1c2ccccc2-c2ccccc21)[*:2]].L.S.L.[c1ccc(CN[*:1])cc1]}$$$$V2.0) showed a pIC50 (Proteasome [1]) of less than 4.70, a pIC50 (Proteasome [2]) of less than 4.70 and a pIC50 (Proteasome [3]) of less than 4.70.

`CCCCC(NC(=O)OCC1c2ccccc2-c2ccccc21)C(=O)N[C@@H](CO)C(=O)N[C@@H](CC(C)C)C(=O)NCc1ccccc1` (stereo partly drawn) (Fmoc-[ξNle]-Ser-Leu-NHBn) gave a pIC50 (Proteasome [1]) of less than 4.70, a pIC50 (Proteasome [2]) of less than 4.70 and a pIC50 (Proteasome [3]) of less than 4.70.

With `CC(C)C[C@H](NC(=O)C1=CCCNC1)C(=O)N[C@@H](CC(C)C)C(=O)N[C@@H](CC(C)C)C(=O)NCc1ccccc1` the pIC50 (Proteasome [1]) was 5.59, the half-life [4] was greater than 6 h and the pIC50 (Proteasome [2]) was less than 4.70. The half-life [5] was 4.92 h and the pIC50 (Proteasome [3]) was 5.85.

`CC(C)C[C@H](NC(=O)[C@H](CO)NC(=O)[C@H](C)NC(=O)OCC1c2ccccc2-c2ccccc21)C(=O)NCc1ccccc1` (HELM PEPTIDE1{[O=C(OCC1c2ccccc2-c2ccccc21)[*:2]].A.S.L.[c1ccc(CN[*:1])cc1]}$$$$V2.0) showed a pIC50 (Proteasome [1]) of less than 4.70, a pIC50 (Proteasome [2]) of less than 4.70 and a pIC50 (Proteasome [3]) of less than 4.70.

`CC(C)C[C@H](NC(=O)[C@H](CO)NC(=O)[C@H](Cc1ccccc1)NC(=O)OCc1ccccc1)C(=O)NCc1ccccc1` gave a pIC50 (Proteasome [1]) of 5.32, a pIC50 (Proteasome [2]) of 4.76 and a pIC50 (Proteasome [3]) of 5.66.

Work on `CC(C)C[C@H](NC(=O)[C@H](CO)NC(=O)[C@H](Cc1ccccc1)NC(=O)OCC1c2ccccc2-c2ccccc21)C(=O)NCc1ccccc1` yielded a pIC50 (Proteasome [1]) of 4.89, a pIC50 (Proteasome [2]) of 4.72 and a pIC50 (Proteasome [3]) of 4.96.

Work on `CC(C)C[C@H](NC(=O)[C@H](CO)NC(=O)[C@@H](NC(=O)OCC1c2ccccc2-c2ccccc21)C(C)C)C(=O)NCc1ccccc1` (HELM PEPTIDE1{[O=C(OCC1c2ccccc2-c2ccccc21)[*:2]].V.S.L.[c1ccc(CN[*:1])cc1]}$$$$V2.0) yielded a pIC50 (Proteasome [1]) of 4.87, a pIC50 (Proteasome [2]) of less than 4.70 and a pIC50 (Proteasome [3]) of 5.23.

With `CCCCC(NC(=O)OCc1ccccc1)C(=O)N[C@@H](CO)C(=O)N[C@@H](CC(C)C)C(=O)NCc1ccccc1` (stereo partly drawn) (Cbz-[ξNle]-Ser-Leu-NHBn) the pIC50 (Proteasome [1]) was 4.74, the pIC50 (Proteasome [2]) was less than 4.70 and the pIC50 (Proteasome [3]) was less than 4.70.

`CC(C)C[C@H](NC(=O)[C@H](CO)NC(=O)[C@H](Cc1ccccc1)NC(=O)C1=CCCNC1)C(=O)NCc1ccccc1` gave a pIC50 (Proteasome [1]) of 5.53, a half-life [4] greater than 6 h and a pIC50 (Proteasome [2]) of less than 4.70. It also gave a half-life [5] greater than 6 h and a pIC50 (Proteasome [3]) of 5.91.

Work on `CC(C)C[C@H](NC(=O)[C@H](CO)NC(=O)[C@@H](NC(=O)C1=CCCNC1)C(C)C)C(=O)NCc1ccccc1` yielded a pIC50 (Proteasome [1]) of 5.67, a half-life [4] greater than 6 h and a pIC50 (Proteasome [2]) of less than 4.70. For the same compound, the half-life [5] was greater than 6 h and the pIC50 (Proteasome [3]) was 6.28.

For `CC(C)C[C@H](NC(=O)[C@H](CO)NC(=O)[C@@H]1CCCN1C(=O)OCC1c2ccccc2-c2ccccc21)C(=O)NCc1ccccc1` (HELM PEPTIDE1{[O=C(OCC1c2ccccc2-c2ccccc21)[*:2]].P.S.L.[c1ccc(CN[*:1])cc1]}$$$$V2.0), the pIC50 (Proteasome [1]) was less than 4.70, the pIC50 (Proteasome [2]) was less than 4.70 and the pIC50 (Proteasome [3]) was less than 4.70.

Compound `CC(C)C[C@H](NC(=O)OCC1c2ccccc2-c2ccccc21)C(=O)N[C@@H](CC(C)C)C(=O)N[C@@H](CC(C)C)C(=O)NCc1ccccc1` (HELM PEPTIDE1{[O=C(OCC1c2ccccc2-c2ccccc21)[*:2]].L.L.L.[c1ccc(CN[*:1])cc1]}$$$$V2.0) has a pIC50 (Proteasome [1]) of 4.97, a pIC50 (Proteasome [2]) of less than 4.70 and a pIC50 (Proteasome [3]) of 4.91.

Compound `CC[C@H](C)[C@H](NC(=O)OCc1ccccc1)C(=O)N[C@@H](CO)C(=O)N[C@@H](CC(C)C)C(=O)NCc1ccccc1` (HELM PEPTIDE1{[O=C(OCc1ccccc1)[*:2]].I.S.L.[c1ccc(CN[*:1])cc1]}$$$$V2.0) has a pIC50 (Proteasome [1]) of less than 4.70, a pIC50 (Proteasome [2]) of less than 4.70 and a pIC50 (Proteasome [3]) of less than 4.70.

`CC(C)C[C@H](NC(=O)OCc1ccccc1)C(=O)N[C@@H](CO)C(=O)N[C@@H](CC(C)C)C(=O)NCc1ccccc1` (HELM PEPTIDE1{[O=C(OCc1ccccc1)[*:2]].L.S.L.[c1ccc(CN[*:1])cc1]}$$$$V2.0) gave a pIC50 (Proteasome [1]) of 4.80, a pIC50 (Proteasome [2]) of less than 4.70 and a pIC50 (Proteasome [3]) of less than 4.70.

With `CC(C)C[C@H](NC(=O)[C@H](CO)NC(=O)[C@H](C)NC(=O)OCc1ccccc1)C(=O)NCc1ccccc1` (HELM PEPTIDE1{[O=C(OCc1ccccc1)[*:2]].A.S.L.[c1ccc(CN[*:1])cc1]}$$$$V2.0) the pIC50 (Proteasome [1]) was less than 4.70, the pIC50 (Proteasome [2]) was less than 4.70 and the pIC50 (Proteasome [3]) was less than 4.70.

`CC(C)C[C@H](NC(=O)[C@H](CO)NC(=O)[C@@H](NC(=O)OCc1ccccc1)C(C)C)C(=O)NCc1ccccc1` (HELM PEPTIDE1{[O=C(OCc1ccccc1)[*:2]].V.S.L.[c1ccc(CN[*:1])cc1]}$$$$V2.0) showed a pIC50 (Proteasome [1]) of 5.02, a pIC50 (Proteasome [2]) of less than 4.70 and a pIC50 (Proteasome [3]) of 5.43.

`CC[C@H](C)[C@H](NC(=O)OCC1c2ccccc2-c2ccccc21)C(=O)N[C@@H](CO)C(=O)N[C@@H](CC(C)C)C(=O)NCc1ccccc1` (HELM PEPTIDE1{[O=C(OCC1c2ccccc2-c2ccccc21)[*:2]].I.S.L.[c1ccc(CN[*:1])cc1]}$$$$V2.0) gave a pIC50 (Proteasome [1]) of less than 4.70, a pIC50 (Proteasome [2]) of less than 4.70 and a pIC50 (Proteasome [3]) of less than 4.70.
